Compound activity deposited in PubChem BioAssay by several laboratories.
MIN6 prolif: MIN6 beta-cell proliferation induction; MIN6 cells proliferation, ATPlite luminescence, 48 h; cells starved in 0.2% serum; 100% = growth in 10% serum; proliferation, % at 10 µM; 0.29% of 330,000 active;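 active = compounds whose signal lies at least 3.5 SD above the mean of all wells on their plate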;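 note: 0% = DMSO-treated cells in low-serum medium and 100% = 10% serum control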
PG9 Ab binder: small molecules binding HIV-1 gp120 antibody PG9; inhibition, % at 6.7 µM; TR-FRET gp120-PG9 antibody binding; 0.43% of 360,000 active; AID 624416; in the data active = inhibition above about 8.5%
NR1D1 modulator: modulators of human Rev-erb alpha DNA binding | Rev-erbα–FITC-DNA binding, fluorescence polarization, 90 min | activity, % at 10 µM | 0.79% of 370,000 active;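 active = activity above about 14%, limit read from the data; passing the limit was not always enough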;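 note: 0% = DMSO wells with 35 nM protein and 100% = DMSO wells with 750 nM protein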
Target sequence (P20393 whole entry, looked up): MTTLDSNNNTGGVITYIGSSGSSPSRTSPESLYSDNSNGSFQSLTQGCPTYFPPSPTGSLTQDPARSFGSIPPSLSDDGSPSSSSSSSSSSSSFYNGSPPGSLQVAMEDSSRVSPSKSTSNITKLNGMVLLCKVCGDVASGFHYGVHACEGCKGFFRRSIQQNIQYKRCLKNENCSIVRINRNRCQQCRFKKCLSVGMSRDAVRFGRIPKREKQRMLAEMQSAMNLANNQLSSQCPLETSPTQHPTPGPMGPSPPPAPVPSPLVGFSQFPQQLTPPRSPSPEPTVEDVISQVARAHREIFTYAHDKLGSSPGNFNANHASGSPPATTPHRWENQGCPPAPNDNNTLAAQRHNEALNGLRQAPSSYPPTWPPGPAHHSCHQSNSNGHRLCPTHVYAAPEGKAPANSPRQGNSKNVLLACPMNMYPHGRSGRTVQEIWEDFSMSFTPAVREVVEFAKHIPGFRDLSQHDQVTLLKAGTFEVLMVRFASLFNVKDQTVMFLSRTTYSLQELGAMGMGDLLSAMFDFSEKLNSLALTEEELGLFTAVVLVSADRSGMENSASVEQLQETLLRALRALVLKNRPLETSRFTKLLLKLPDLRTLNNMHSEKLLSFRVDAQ
H9c2 TAG inh: inhibitors of triacylglycerol accumulation; H9c2 cells, Nile Red lipid (TAG) fluorescence; cells loaded with 200 µM oleic acid; AID 651582; 0.66% of 230,000 active; inhibition, % at 12.5 µM;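 active = pattern-corrected inhibition of lipid staining of at least 50% with the nuclear-stain viability signal not falling by more than 50%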;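 note: 0% = DMSO wells and 100% = triacsin C control wells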
T cruzi repl: T. cruzi replication inhibition; AID 1885; 1.4% of 300,000 active; inhibition, % (no concentration beside the values); T. cruzi beta-gal in NIH3T3, luminescence, 90 h;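 active = mean inhibition across valid replicates above about 55%, limit read from the data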;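 note: signal also drops with host cell toxicity which is not excluded here; 0% = plate median of DMSO wells and 100% = zero luminescence signal; higher percent means less beta-gal luminescence so fewer parasites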
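System: NIH/3T3 fibroblasts plus reporter T. cruzi. Medium: DMEM plus 2% FBS. Probe or stimulus: 5000 reporter trypomastigotes per well. Compound: single 50 nL compound addition per well in DMSO. Incubation: co-culture of at least 90 h after 3 h attachment. Detection: GalScreen β-gal luminescence, detergent lysis, 60 min. Evaluation: parasite load inhibition, %.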
hiPSC survival: hiPSC single-cell survival enhancement | ATPlite luminescence; 100% = ROCK inhibitor wells, 0% = DMSO | survival enhancement, % at 20 µM | 0.044% of 360,000 active; in the data active = survival enhancement above about 18%;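 note: cells exposed to compounds for 16 hours before the ATP read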
Rev-erbA confirm: Rev-erb alpha (human) modulation, hit confirmation. shares compounds with NR1D1 modulator. Rev-erb alpha FITC-DNA binding, fluorescence polarization, 90 min. activation, % at 25 µM. 61% of 3,000 active. AID 1259319;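 active = activation at or above a set limit, or at least 3 SD above the negative control mean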;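 note: 0% = 35 nM protein with DMSO and 100% = 750 nM protein high control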
RORg DNA counter: counter-screen for Rev-erb alpha modulators: RORgamma DNA binding | shares compounds with NR1D1 modulator | purified RORgamma protein-FITC-DNA binding, fluorescence polarization | IC50, µM | 8% of 910 active | AID 1259320;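 active = Compounds whose fitted half-maximal concentration for disrupting protein-DNA binding is below 10 micromolar; the record names Rev-erb in its text, so the target is in doubt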
Active calls of the source: *; i = inactive; · = no result given. Most compounds without a hit are left out; they make up all but 2.9% or so of the library.

SMILES | MIN6 prolif | PG9 Ab binder | NR1D1 modulator | H9c2 TAG inh | T cruzi repl | hiPSC survival | Rev-erbA confirm | others
COC(=O)c1cc(S(=O)(=O)NCC2CCN(Cc3cc(C)ccc3C)CC2)cn1C | -1 | -4 | -1 | · | 9 | 0 | ·
CCCCOC(=O)CSc1nc(N)c(C#N)c(-c2ccc(OCC)cc2)c1C#N | -1 | 0 | 49* | -4 | 8 | 4 | 36* | RORg DNA counter=>40
CSc1nc(C)c2c(n1)N(c1ccc(C(F)(F)F)cc1)CC2 | 4 | -1 | 23* | · | -17 | -1 | 1
COc1ccc(CCNC(=O)COC(=O)/C=C/c2ccc(OCC#N)c(OC)c2)cc1 | 2 | -2 | -1 | · | -7 | 14 | ·
Cc1cccc2c(C(=O)N3CCCCC3)cc(-c3ccccc3)nc12 | -5 | -1 | 1 | · | 15 | 0 | ·
O=C1c2ccc(-c3ccc(F)cc3OCc3ccccc3)cc2S(=O)(=O)c2cccc(C(=O)N3CCN(c4ncc(Br)cn4)CC3)c21 | 1 | 0 | 75* | · | · | 0 | 66*
CCCc1cc(=O)oc2cc(C)cc(OCC(=O)Nc3ccc(S(N)(=O)=O)cc3)c12 | -4 | 5 | 135* | · | -8 | 0 | 151* | RORg DNA counter=i
O=C(NCCCN1CCOCC1)c1cn(-c2ccccc2)nc1-c1cccs1 | -3 | -2 | 0 | 6 | 9 | -2 | ·
COC(=O)c1ccc2nc(-c3ccc(F)cc3)c(Cc3ccccc3C(F)(F)F)n2c1 | · | 0 | 21* | · | · | 1 | -5
Cc1ccccc1/C=N/Nc1nc2ccccc2[nH]1 | -3 | -4 | 5 | 11 | 32 | 3 | ·
Cc1ccccc1NC(=O)CSc1nc(N)c(C#N)cc1C#N | 0 | -1 | -3 | · | -28 | -1 | ·
O=C(CC1C[C@H](C(=O)N2CCCCC2)[C@@]2(CCc3ccccc3)c3[nH]c4ccccc4c3CCN2C1=O)NCCc1ccccn1 (stereo partly specified) | · | 0 | -2 | 19 | · | -3 | ·
O=c1[nH]nc(Cc2ccc(-c3ccccc3Cl)o2)c2ccccc12 | -3 | 0 | 34* | 10 | -1 | -1 | 17*
CCCNC(=O)c1c(NC(=O)C2COc3ccccc3O2)sc2c1CCCC2 (stereo unspecified) | 2 | 0 | 49* | · | -4 | 0 | 4
NC(=O)C1(N2CCCCC2)CCN(C(=S)Nc2ccc(F)c(Cl)c2)CC1 | 1 | -2 | 13* | 2 | 6 | 0 | -6
COc1ccc(/C=C2\Oc3cc(OC(=O)N4CCOCC4)ccc3C2=O)c(OC)c1 | -2 | -2 | 22* | -34 | 16 | -1 | 9
COc1ccc(CNC(=O)N2CCc3nc(Nc4cc(OC)c(OC)c(OC)c4)ncc3C2)cc1 | · | 1 | 3 | 26 | · | 0 | ·
CC(C)c1ccc(NC(=O)CSc2nc(-c3ccccc3F)nc3nc[nH]c23)cc1 | 0 | -2 | 34* | · | 0 | 1 | 18*
COc1ccc(-c2csc3nc(-c4ccc(C)cc4)oc(=O)c23)cc1OC | -6 | 0 | 27* | · | -8 | -1 | -4
CC(C)(C)c1ccc(SC2=C[C@@]3(O)CC[C@@H](O)[C@@](Sc4ccc(C(C)(C)C)cc4)(C2=O)[C@H]3O)cc1 | · | -13 | 33* | · | · | 0 | 21*
O=C(Nc1ccc2nc(-c3cccs3)[nH]c2c1)c1cccs1 | -3 | 2 | -1 | 42 | -2 | -5 | ·
OC1c2cc(Br)ccc2N=C2CCCCCN21 (stereo unspecified) | · | -3 | 3 | -4 | · | 1 | ·
COc1ccc(/C=N/NC(=O)c2ccc(Br)cc2)c(OC)c1 | -2 | 0 | -2 | -9 | -8 | 1 | ·
CN(c1ccc(Cl)cc1)c1cc(=O)n(C)c2ccccc12 | 4 | 1 | 22* | -50 | 26 | 0 | 18*
COc1ccc(NC(=S)Nc2cc(C)cc(C)n2)cc1OC | 0 | -2 | 22* | · | -4 | -1 | 0
